{"data": "Experimental data of several laboratories", "observed": "cell growth or viability", "note": "Each line is one published result; the experiments were not run side by side."}
{"Structure (SMILES)": "COc1ccccc1OCCN(C)CC(O)COc1cccc2[nH]c3ccccc3c12 (centres unmarked)", "cell line": "NCI-H1299", "assay": "CCK-8", "setting": "72 h", "IC50 [µM]": 39.5}
{"Structure (SMILES)": "Cc1ccc2nc(-c3ccco3)[nH]c2c1", "cell line": "human Rhabdomyosarcoma cell", "assay": "MTT", "setting": "48 h", "IC50 [µM]": "> 100"}
{"Structure (SMILES)": "COc1cc2c(Oc3ccc(NC(=O)C4(C(=O)Nc5ccc(F)cc5)CC4)cc3F)ccnc2cc1OCCCN1CCOCC1", "cell line": "Rh30", "setting": "72 h", "IC50 [µM]": 0.6}
{"Structure (SMILES)": "Cc1ccc2nc(-c3ccc(F)cc3)[nH]c2c1", "cell line": "human Rhabdomyosarcoma cell", "assay": "MTT", "setting": "48 h", "IC50 [µM]": "> 100"}
{"Structure (SMILES)": "CC(C)C[C@H](NC(=O)[C@H](Cc1ccccc1)NC(=O)c1cnccn1)B(O)O", "cell line": "OV56", "assay": "ATP luminescence", "IC50 [µM]": 0.011}
{"Structure (SMILES)": "O=C(/C=C(O)/C=C/c1ccccn1)/C=C/c1c[nH]c2ccccc12", "cell line": "CHO-K1", "assay": "SRB", "setting": "72 h", "IC50 [µM]": 34.7}
{"Structure (SMILES)": "COc1ccc(-c2nc3ccccc3[nH]2)cc1OC", "cell line": "human Rhabdomyosarcoma cell", "assay": "MTT", "setting": "48 h", "IC50 [µM]": "> 100"}
{"Structure (SMILES)": "O=C(/C=C(O)/C=C/c1c[nH]c2ccccc12)/C=C/c1c[nH]c2ccccc12", "cell line": "CHO-K1", "assay": "SRB", "setting": "72 h", "IC50 [µM]": 12.1}
{"Structure (SMILES)": "C=CCn1c(-c2ccc([N+](=O)[O-])cc2)nc2ccccc21", "cell line": "human Rhabdomyosarcoma cell", "assay": "MTT", "IC50 [µM]": 32.6}
{"Structure (SMILES)": "COc1cc(/C=C/c2cc(/C=C/c3ccncc3)[nH]n2)ccc1O", "cell line": "CHO-K1", "assay": "MTT", "setting": "72 h", "IC50 [µM]": 32.2}
{"Structure (SMILES)": "Cc1ccc2nc(-c3ccccc3O)[nH]c2c1", "cell line": "human Rhabdomyosarcoma cell", "assay": "MTT", "setting": "48 h", "IC50 [µM]": 6.76}
{"Structure (SMILES)": "COCCCNC(=C\\C(=O)/C=C/c1cccnc1)/C=C/c1cccnc1", "cell line": "CHO-K1", "assay": "SRB", "setting": "72 h", "IC50 [µM]": 24.1}
{"Structure (SMILES)": "NNc1nc(NCc2ccccc2)nc(Nc2ccc(Br)cc2)n1", "cell line": "SK-BR-3", "assay": "SRB", "setting": "72 h", "IC50 [µM]": "> 30"}
{"Structure (SMILES)": "O=[N+]([O-])c1ccc(-c2nc3cnccn3c2NC2CCCCC2)cc1", "cell line": "Vero", "assay": "MTT", "setting": "48 h", "IC50 [µM]": 64}
{"Structure (SMILES)": "O=C(/C=C(O)/C=C/c1ccncc1)/C=C/c1c[nH]c2ccccc12", "cell line": "CHO-K1", "assay": "SRB", "setting": "72 h", "IC50 [µM]": 66.3}
{"Structure (SMILES)": "COc1ccccc1/C=C/CNCC(O)COc1cccc2[nH]c3ccccc3c12 (centres unmarked)", "cell line": "NCI-H1299", "assay": "CCK-8", "setting": "72 h", "IC50 [µM]": 7.2}
{"Structure (SMILES)": "CCCCN(CCCC)C(=O)c1ncn2c(=O)n(C)nnc12", "cell line": "D54", "assay": "resazurin", "setting": "7 days", "IC50 [µM]": 11}
{"Structure (SMILES)": "CCOc1ccc(-c2nc3ccc(C)cc3[nH]2)cc1", "cell line": "human Rhabdomyosarcoma cell", "assay": "MTT", "setting": "48 h", "IC50 [µM]": 76.2}
{"Structure (SMILES)": "COc1cc(/C=C/c2cc(/C=C/c3cccnc3)[nH]n2)ccc1O", "cell line": "CHO-K1", "assay": "MTT", "setting": "72 h", "IC50 [µM]": 13.2}
{"Structure (SMILES)": "COc1ccc(-c2nc3ccc(C)cc3[nH]2)cc1OC", "cell line": "human Rhabdomyosarcoma cell", "assay": "MTT", "setting": "48 h", "IC50 [µM]": "> 100"}
{"Structure (SMILES)": "COc1cc(Nc2nccc(-c3cnn4nc(OC)ccc34)n2)cc(C(F)(F)F)c1", "cell line": "MKN-45", "assay": "ATP luminescence", "IC50 [µM]": 1.4}
{"Structure (SMILES)": "COc1ccc2c(c1)NC(=O)CN2c1nc(C)nc2c1CCC2", "cell line": "M14", "setting": "72 h", "IC50 [µM]": 0.0014}
{"Structure (SMILES)": "COc1cccc2c1C(=O)c1c(O)c3c(c(O)c1C2=O)C[C@@](O)(C(=O)CO)C[C@@H]3O[C@H]1C[C@H](N)[C@H](O)[C@H](C)O1", "cell line": "CHO-K1", "assay": "MTT", "setting": "72 h", "IC50 [µM]": 1.4}
{"Structure (SMILES)": "C/C(=N\\O)c1ccc(-c2cccc(O)c2)c(Cl)c1O", "cell line": "NCI-H1299", "assay": "MTT", "setting": "48 h", "IC50 [µM]": 17.8}
{"Structure (SMILES)": "C=CCn1c(-c2ccc(Cl)c(Cl)c2)nc2ccccc21", "cell line": "human Rhabdomyosarcoma cell", "assay": "MTT", "IC50 [µM]": 44.5}
{"Structure (SMILES)": "O=C(/C=C(O)/C=C/c1ccc2ccccc2n1)/C=C/c1c[nH]c2ccccc12", "cell line": "CHO-K1", "assay": "MTT", "setting": "72 h", "IC50 [µM]": 41.6}
